# Calls of active or inactive are those of the source. The rule behind the calls is not given here.
# Assays:
# KBVIN = assay: (§1) Cytotoxicity against human KBVIN cells assessed as growth inhibition after 72 hrs by SRB assay; assay type: functional
# Procedure, shortened: (§2)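 Sulforhodamine B assay run by NCI-validated procedure. Cells grown at 37 °C under humidified 5% CO2 in RPMI-1640 with 25 mM HEPES, […] (w/v) sodium bicarbonate, 10% (v/v) FBS and 100 μg/mL kanamycin. Compounds came from DMSO stocks, with final DMSO ≤ 1% (v/v). Continuous exposure for 72 h. ED50 (μg/mL, 50% cell-number reduction) interpolated from dose-response data. Triplicate tests. Doxorubicin served as positive control.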
# A549 = assay: Cytotoxicity against human A549 cells assessed as growth inhibition after 72 hrs by SRB assay; assay type: functional; settings: Homo sapiens, A549, 72 h; read-out: ED50 (the source's name); procedure, shortened: as §2
# CAKI-1 = assay: Cytotoxicity against human CAKI-1 cells assessed as growth inhibition after 72 hrs by SRB assay; assay type: functional; settings: for EC50: Homo sapiens, CAKI-1, 72 h, read-out: ED50 (the source's name); procedure, shortened: as §2
# SK-MEL-2 = assay: Cytotoxicity against human SK-MEL-2 cells assessed as growth inhibition after 72 hrs by SRB assay; assay type: functional; settings: for EC50: Homo sapiens, SK-MEL-2, 72 h, read-out: ED50 (the source's name); procedure, shortened: as §2
# MCF7 = assay: Cytotoxicity against human MCF7 cells assessed as growth inhibition after 72 hrs by SRB assay; assay type: functional; settings: Homo sapiens, MCF7, 72 h; read-out: ED50 (the source's name); procedure, shortened: as §2
# PC-3 = assay: Cytotoxicity against human PC3 cells assessed as growth inhibition after 72 hrs by SRB assay; assay type: functional; settings: for EC50: Homo sapiens, PC-3, 72 h, read-out: ED50 (the source's name); procedure, shortened: as §2
# 1A9 = assay: Cytotoxicity against human 1A9 cells assessed as growth inhibition after 72 hrs by SRB assay; assay type: functional; settings: for EC50: Homo sapiens, 1A9, 72 h, read-out: ED50 (the source's name); procedure, shortened: as §2
# [1] = Cytotoxicity against human U87MG cells assessed as growth inhibition after 72 hrs by SRB assay; assay type: functional, U-87MG ATCC; settings: Homo sapiens, U-87 MG, 72 h; read-out: ED50 (the source's name); procedure, shortened: as §2
# [2] = as §1; assay type: functional; settings: Homo sapiens, KBVIN, 72 h; read-out: ED50 (the source's name); procedure, shortened: as §2
# [3] = Cytotoxicity against human […] cells assessed as growth inhibition after 72 hrs by SRB assay; assay type: functional; settings: Homo sapiens, HCT9, 72 h; read-out: ED50 (the source's name); procedure, shortened: as §2
# KB = assay: Cytotoxicity against human KB cells assessed as growth inhibition after 72 hrs by SRB assay; assay type: functional; settings: Homo sapiens, KB, 72 h; read-out: ED50 (the source's name); procedure, shortened: as §2
Compound,growth inhibition (GI) (KBVIN),EC50 (A549),growth inhibition (GI) (CAKI-1),growth inhibition (GI) (SK-MEL-2),EC50 (MCF7),growth inhibition (GI) (PC-3),growth inhibition (GI) (1A9),EC50 [1],EC50 [2],EC50 [3],EC50 (CAKI-1),EC50 (SK-MEL-2),EC50 (PC-3),EC50 (1A9),EC50 (KB)
CC(C)(O)[C@@H]1Cc2cc3ccc(=O)oc3cc2O1 [MARMESIN],inactive,> 20 µg/mL,inactive,inactive,> 20 µg/mL,inactive,inactive,,,,,,,,
C[C@H]1O[C@H](O[C@H]2CC[C@]3(C(=O)O)[C@H]4C[C@@H](O)[C@]5(C)[C@@H](C6=CC(=O)OC6)CC[C@]5(O)[C@@H]4CC[C@]3(O)C2)[C@H](O)[C@H](O)[C@H]1O [ANTIAROSIDE H],,0.76 µg/mL,,,3.1 µg/mL,,,7.3 µg/mL,7.1 µg/mL,2.5 µg/mL,1.5 µg/mL,1.3 µg/mL,1.8 µg/mL,1.4 µg/mL,5.9 µg/mL
C[C@@H]1O[C@H](O[C@H]2CC[C@@H]3[C@H]4CC[C@]5(C)[C@@H](C6=CC(=O)OC6)CC[C@]5(O)[C@@H]4CC[C@]3(O)C2)[C@H](O)[C@H](O)[C@H]1O [ANTIAROSIDE I],,0.36 µg/mL,,,1.3 µg/mL,,,3.6 µg/mL,2.3 µg/mL,2.9 µg/mL,1.1 µg/mL,0.3 µg/mL,0.9 µg/mL,0.83 µg/mL,2 µg/mL
COc1c(CC(O)C(C)(C)O)cc2ccc(=O)oc2c1O (centres undefined),inactive,10.8 µg/mL,,,> 20 µg/mL,,,,,6.7 µg/mL,1.5 µg/mL,1.3 µg/mL,,1.5 µg/mL,
C[C@@H]1O[C@H](O[C@H]2CC[C@@]3(C(=O)O)[C@H](CC[C@@H]4[C@@H]3CC[C@]3(C)[C@@H](C5=CC(=O)OC5)CC[C@]43O)C2)[C@H](O)[C@H](O)[C@H]1O [ANTIAROSIDE E],,0.07 µg/mL,,,0.42 µg/mL,,,0.73 µg/mL,0.57 µg/mL,0.35 µg/mL,0.13 µg/mL,0.12 µg/mL,0.16 µg/mL,0.13 µg/mL,0.49 µg/mL
C[C@H]1O[C@@H](O[C@H]2CC[C@]3(C=O)[C@H]4CC[C@]5(C)[C@@H](C6=CC(=O)OC6)CC[C@]5(O)[C@@H]4CC[C@]3(O)C2)[C@H](O)[C@H](O)[C@H]1O [DESGLUCOCHEIROTOXIN],,0.0092 µg/mL,,,0.015 µg/mL,,,0.054 µg/mL,0.018 µg/mL,0.044 µg/mL,0.014 µg/mL,0.015 µg/mL,0.018 µg/mL,0.012 µg/mL,0.044 µg/mL
C[C@@H]1O[C@@H](O[C@H]2CC[C@]3(C=O)[C@H]4CC[C@]5(C)[C@@H](C6=CC(=O)OC6)CC[C@]5(O)[C@@H]4CC[C@]3(O)C2)[C@H](O)[C@H](O)[C@H]1O[C@@H]1O[C@H](CO)[C@@H](O)[C@H](O)[C@H]1O [CONVALLOSIDE],,0.07 µg/mL,,,0.15 µg/mL,,,0.4 µg/mL,0.18 µg/mL,0.2 µg/mL,0.071 µg/mL,0.42 µg/mL,0.095 µg/mL,0.072 µg/mL,0.2 µg/mL
C[C@@H]1O[C@H](O[C@H]2CC[C@@]3(C(=O)O[C@@H]4O[C@H](CO)[C@@H](O)[C@H](O)[C@H]4O)[C@H](CC[C@@H]4[C@@H]3CC[C@]3(C)[C@@H](C5=CC(=O)OC5)CC[C@]43O)C2)[C@H](O)[C@H](O)[C@H]1O [ANTIAROSIDE F],,0.54 µg/mL,,,1.3 µg/mL,,,4.5 µg/mL,2.2 µg/mL,3.4 µg/mL,1.2 µg/mL,0.32 µg/mL,0.89 µg/mL,0.97 µg/mL,1.8 µg/mL
CO[C@H]1[C@@H](O[C@H]2CC[C@]3(C=O)[C@H]4C[C@@H](O)[C@]5(C)[C@@H](C6=CC(=O)OC6)CC[C@]5(O)[C@@H]4CC[C@]3(O)C2)O[C@H](C)[C@@H](O)[C@@H]1O [TOXICARIOSIDE B],,0.058 µg/mL,,,0.092 µg/mL,,,0.13 µg/mL,0.14 µg/mL,0.11 µg/mL,0.07 µg/mL,0.12 µg/mL,0.091 µg/mL,0.063 µg/mL,0.13 µg/mL
C[C@H]1O[C@H](O[C@H]2CC[C@]3(C=O)[C@H]4C[C@@H](O)[C@]5(C)[C@@H](C6=CC(=O)OC6)CC[C@]5(O)[C@@H]4CC[C@]3(O)C2)[C@H](O)[C@H](O)[C@@H]1O [ANTIALLOSIDE],,0.046 µg/mL,,,0.12 µg/mL,,,0.15 µg/mL,0.075 µg/mL,0.11 µg/mL,0.068 µg/mL,0.12 µg/mL,0.085 µg/mL,0.062 µg/mL,0.065 µg/mL
